Measured values from ChEMBL document CHEMBL4706740, “Structure-Activity Study of Nitazoxanide Derivatives as Novel STAT3 Pathway Inhibitors” (ACS Med Chem Lett, 2021).
Values belong to the compound of their own block, whether it stands above or below them.

What was measured:
[1] = biological target: Signal transducer and activator of transcription 3 (Homo sapiens) (UniProt P40763); test: Inhibition of IL-6 induced STAT3 transcriptional activity in human HEK-Blue IL-6 cells assessed as secreted embryonic alkaline phosphatase reporter gene expression at 10 uM by microplate reader; assay type: cell-based
In short: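 Single-concentration screen in HEK-Blue IL-6 cells: % inhibition of the SEAP reporter read-out of STAT3 pathway activity, with viability checked by MTT in parallel. Values are averages of three independent experiments.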

[2] = Cytotoxicity against human HeLa cells assessed as inhibition of cell viability at 10 uM measured after 48 hrs by MTT assay; assay type: cell-based; conditions: read-out: INH
[3] = AUC (0 to infinity) in Sprague-Dawley rat at 5 mg/kg, iv; assay type: ADME, organism-based; parameters: route intravenous, time infinity, dose 5 mg/kg; conditions: in vivo
In short: (§1)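 Rats, n = 3 per group, received a single dose either intragastrically (25 mg/kg) or intravenously (5 mg/kg). Plasma concentration–time curves were used to derive t1/2α, t1/2β, Vd/F, CL/F, AUC0–∞, Tmax and Cmax. Absolute oral bioavailability was calculated from the ig and iv data.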

[4] = Absolute bioavailability in Sprague-Dawley rat at 25 mg/kg, IG; assay type: ADME, organism-based; conditions: in vivo, po; in short: as §1
[5] = AUC (0 to infinity) in Sprague-Dawley rat at 25 mg/kg, IG; assay type: ADME, organism-based; parameters: route […], time infinity, dose 25 mg/kg; conditions: in vivo, po; in short: as §1
[6] = Tmax in Sprague-Dawley rat at 25 mg/kg, IG; assay type: ADME, organism-based; conditions: in vivo, po
[7] = Half life in Sprague-Dawley rat at 5 mg/kg, iv; assay type: ADME, organism-based; conditions: in vivo; in short: as §1
[8] = Half life in Sprague-Dawley rat at 25 mg/kg, IG; assay type: ADME, organism-based; conditions: in vivo, po; in short: as §1
[9] = Apparent volume of distribution in Sprague-Dawley rat at 5 mg/kg, iv; assay type: ADME, organism-based; conditions: in vivo; in short: as §1
[10] = Apparent oral clearance in Sprague-Dawley rat at 25 mg/kg, IG; assay type: ADME, organism-based; conditions: in vivo, read-out: CL/F (converted); in short: as §1
[11] = Cmax in Sprague-Dawley rat at 5 mg/kg, iv; assay type: ADME, organism-based; parameters: route intravenous, dose 5 mg/kg; conditions: in vivo; in short: as §1
[12] = Elimination Half life in Sprague-Dawley rat at 25 mg/kg, IG; assay type: ADME, organism-based; conditions: in vivo, po, read-out: beta t1/2 (converted); in short: as §1
[13] = Apparent volume of distribution in Sprague-Dawley rat at 25 mg/kg, IG; assay type: ADME, organism-based; conditions: in vivo, po
[14] = Elimination Half life in Sprague-Dawley rat at 5 mg/kg, iv; assay type: ADME, organism-based; conditions: in vivo, read-out: beta t1/2 (converted); in short: as §1
[15] = Cmax in Sprague-Dawley rat at 25 mg/kg, IG; assay type: ADME, organism-based; parameters: route […], dose 25 mg/kg; conditions: in vivo, po; in short: as §1
HeLa = test: Cytotoxicity against human HeLa cells assessed as inhibition of cell viability measured after 48 hrs by MTT assay; assay type: functional, cell-based
In short: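 Growth was read by MTT assay and IC50 taken from dose–response curves. Values are averages of three independent experiments.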

[16] = Cytotoxicity against human HEK 293T cells assessed as cell growth inhibition at 10 uM measured after 48 hrs by MTT assay; assay type: cell-based
[17] = Cytotoxicity against human HEK 293T cells assessed as cell growth inhibition at 50 uM measured after 48 hrs by MTT assay; assay type: cell-based

Chain of Signal transducer and activator of transcription 3 (Homo sapiens) (P40763 whole entry): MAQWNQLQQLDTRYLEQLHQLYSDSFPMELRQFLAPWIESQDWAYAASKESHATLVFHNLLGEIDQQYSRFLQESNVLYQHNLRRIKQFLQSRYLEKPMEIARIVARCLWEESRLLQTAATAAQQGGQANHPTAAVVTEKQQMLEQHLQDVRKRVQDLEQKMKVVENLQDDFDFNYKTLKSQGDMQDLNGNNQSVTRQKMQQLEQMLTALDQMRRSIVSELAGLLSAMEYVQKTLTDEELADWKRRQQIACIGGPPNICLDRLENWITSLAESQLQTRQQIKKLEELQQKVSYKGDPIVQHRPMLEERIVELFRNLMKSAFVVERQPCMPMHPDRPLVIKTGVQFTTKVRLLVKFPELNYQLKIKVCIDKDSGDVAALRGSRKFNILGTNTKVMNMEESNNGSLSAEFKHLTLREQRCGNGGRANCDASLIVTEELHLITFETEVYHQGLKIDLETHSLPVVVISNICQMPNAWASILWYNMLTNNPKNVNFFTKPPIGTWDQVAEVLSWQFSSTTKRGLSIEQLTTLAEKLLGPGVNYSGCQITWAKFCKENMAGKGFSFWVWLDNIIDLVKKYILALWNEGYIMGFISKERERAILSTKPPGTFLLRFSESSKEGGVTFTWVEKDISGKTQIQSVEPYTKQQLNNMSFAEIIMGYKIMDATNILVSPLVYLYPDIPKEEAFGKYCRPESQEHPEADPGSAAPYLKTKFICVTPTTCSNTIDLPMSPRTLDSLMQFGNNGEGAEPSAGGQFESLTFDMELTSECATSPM

inhibition [1]: 25.1%
SMILES: O=C(Nc1ncc([N+](=O)[O-])s1)c1ccccc1Br
cytotoxicity at 48 h, 10 µM [2]: -10.1%

inhibition [1]: 14.9%
SMILES: COc1ccc(C(=O)Nc2ncc([N+](=O)[O-])s2)cc1

inhibition [1]: 5.3%
SMILES: CS(=O)(=O)c1ccc(C(=O)Nc2ncc([N+](=O)[O-])s2)cc1

inhibition [1]: 36.4%
SMILES: Cc1ccccc1C(=O)Nc1ncc([N+](=O)[O-])s1

inhibition [1]: -9.7%
SMILES: NS(=O)(=O)c1ccc(C(=O)Nc2ncc([N+](=O)[O-])s2)cc1

inhibition [1]: 20.9%
SMILES: O=C(Nc1ncc([N+](=O)[O-])s1)c1ccc(O)cc1

inhibition [1]: 15.5%
SMILES: O=C(Nc1ncc([N+](=O)[O-])s1)c1ccc(O)cc1O

inhibition [1]: 28.5%
SMILES: O=C(Nc1ncc([N+](=O)[O-])s1)c1cccc(O)c1

inhibition [1]: 35.5%
SMILES: O=C(Nc1ncc([N+](=O)[O-])s1)c1ccccc1

inhibition [1]: 23%
SMILES: O=C(Nc1ncc([N+](=O)[O-])s1)c1ccccc1Cl

inhibition [1]: 22.1%
SMILES: O=C(Nc1ncc([N+](=O)[O-])s1)c1ccccc1F

inhibition [1]: 19%
SMILES: O=C(Nc1ncc([N+](=O)[O-])s1)c1ccccc1[N+](=O)[O-]

The remaining lines, values behind:

SMILES: O=C(Nc1ncc([N+](=O)[O-])s1)c1ccc(C(F)(F)F)cc1
AUC(0-inf) [3]: 89.4 µg·h/mL
bioavailability [4]: 87.4%
AUC(0-inf) [5]: 391 µg·h/mL
Tmax [6]: 4 h
half-life [7]: 3.6 min
half-life [8]: 1.9 h
Vd/F [9]: 0.5 L/kg
CL/F [10]: 0.833 mL/min/kg
Cmax [11]: 28100 ng/mL
half-life [12]: 11.1 h
Vd/F [13]: 0.5 L/kg
half-life [14]: 2.3 h
Cmax [15]: 20700 ng/mL

SMILES: O=C(Nc1ncc([N+](=O)[O-])s1)c1ccc(N2CCOCC2)cc1
inhibition [1]: 9%
cytotoxicity at 48 h, 10 µM [2]: 50.6%

SMILES: C#CCN(C(=O)c1ccc(C(F)(F)F)cc1)c1ncc([N+](=O)[O-])s1
inhibition [1]: 9.1%

SMILES: CC(C)(C)c1ccc(C(=O)Nc2ncc([N+](=O)[O-])s2)cc1
inhibition [1]: 43.7%

SMILES: CN1CCN(c2ccc(C(=O)Nc3ncc([N+](=O)[O-])s3)cc2)CC1
inhibition [1]: -3.3%

SMILES: O=C(Nc1ncc([N+](=O)[O-])s1)c1ccc(O)c(O)c1
inhibition [1]: 26.7%

SMILES: O=C(Nc1ncc([N+](=O)[O-])s1)c1ccc(S(=O)(=O)Nc2ccccc2)cc1
inhibition [1]: 9%

SMILES: O=C(Nc1ncc([N+](=O)[O-])s1)c1ccccc1O [TIZOXANIDE]
IC50 (HeLa): 29.8 µM
inhibition at 48 h, 10 µM [16]: -5.7%
cytotoxicity at 48 h, 10 µM [2]: 12.7%
inhibition at 48 h, 50 µM [17]: 21.6%

SMILES: C[C@H](NC(=O)/C(C#N)=C/c1cccc(Br)n1)c1ccccc1 [WP 1066]
IC50 (HeLa): 4.2 µM
inhibition at 48 h, 10 µM [16]: 79.9%
inhibition at 48 h, 50 µM [17]: 97.2%
